Laboratory results: ChEMBL document CHEMBL4689842, “EUbOPEN Chemogenomics Library wave 1” (2021)
Where “and” joins values, the source holds several entries; their conditions need not be identical. Equal entries are not always repeated.

Test system: HEK-293T
Experiment: Multiplex assay against HEK293T;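 on Population Tubulin-Different-Phenotype (%): share of the cells with healthy nuclei that show this phenotype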
Type: toxicity, cell-based
Settings: human
Procedure, shortened: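 Values for tubulin, mitochondrial-mass and membrane-permeability phenotypes are per cents of cells with healthy nuclei. These cells were identified by CellPathfinder machine-learning gating of live cells that had been stained at seeding with Hoechst33342, BioTracker Green Microtubule Cytoskeleton Dye, MitoTracker Red and Annexin V Alexa Fluor 680 and imaged on a CQ1 microscope at 37°C and 5% CO2 after compound addition. The gating first set Hoechst high-intensity objects apart from normal cells, then split normal cells into healthy, pyknosed or fragmented nuclei, and pyknosed cells into mitotic or apoptotic.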

[1] = 12 h, 1 µM, compound concentration 1 uM, replicate 1
[2] = 12 h, 1 µM, compound concentration 1 uM, replicate 2
[3] = 12 h, 10 µM, compound concentration 10 uM, replicate 1
[4] = 12 h, 10 µM, compound concentration 10 uM, replicate 2
[5] = 24 h, 1 µM, compound concentration 1 uM, replicate 1
[6] = 24 h, 1 µM, compound concentration 1 uM, replicate 2
[7] = 24 h, 10 µM, compound concentration 10 uM, replicate 1
[8] = 24 h, 10 µM, compound concentration 10 uM, replicate 2
[9] = 48 h, 1 µM, compound concentration 1 uM, replicate 1
[10] = 48 h, 1 µM, compound concentration 1 uM, replicate 2
[11] = 48 h, 10 µM, compound concentration 10 uM, replicate 1
[12] = 48 h, 10 µM, compound concentration 10 uM, replicate 2

Nc1c(C(=O)NCc2ccc(C(=O)NCCCC3CCCCC3)cc2)cnn1-c1ccccc1 [SR-318]
Population Apoptotic (%) [1]: 38% and 53% and 33%
Population Fragmented Nuclei (%) [1]: 11% and 10%
Population Healthy Nuclei (%) [1]: 45% and 28% and 41%
Population Hoechst High Intensity Objects (%) [1]: 13% and 14% and 11%
Population Membrane Permeable-Phenotype (%) [1]: 1%
Population Mitochondria Different-Phenotype (%) [1]: 68% and 75% and 77%
Population Mitotic Cells (%) [1]: 61% and 46% and 66%
Population Normal (%) [1]: 86% and 85% and 88%
Population Pyknosed Nuclei (%) [1]: 45% and 60% and 48%
Population Tubulin-Different-Phenotype (%) [1]: 37% and 47% and 50%
Total Cell Count [1]: 564 and 341 and 583
Population Apoptotic (%) [2]: 8% and 14% and 10%
Population Fragmented Nuclei (%) [2]: 9% and 6%
Population Healthy Nuclei (%) [2]: 39% and 42% and 51%
Population Hoechst High Intensity Objects (%) [2]: 4% and 5% and 2%
Population Membrane Permeable-Phenotype (%) [2]: 8% and 6% and 4%
Population Mitochondria Different-Phenotype (%) [2]: 22% and 14% and 17%
Population Mitotic Cells (%) [2]: 91% and 85% and 89%
Population Normal (%) [2]: 95% and 94% and 97%
Population Pyknosed Nuclei (%) [2]: 51% and 47% and 41%
Population Tubulin-Different-Phenotype (%) [2]: 18% and 20% and 15%
Total Cell Count [2]: 208 and 203 and 249
Population Apoptotic (%) [3]: 43% and 67% and 60%
Population Fragmented Nuclei (%) [3]: 13% and 17% and 12%
Population Healthy Nuclei (%) [3]: 21% and 14% and 18%
Population Hoechst High Intensity Objects (%) [3]: 16% and 13% and 15%
Population Membrane Permeable-Phenotype (%) [3]: 5% and 2% and 1%
Population Mitochondria Different-Phenotype (%) [3]: 97% and 100% and 94%
Population Mitotic Cells (%) [3]: 56% and 32% and 39%
Population Normal (%) [3]: 83% and 86% and 84%
Population Pyknosed Nuclei (%) [3]: 64% and 68%
Population Tubulin-Different-Phenotype (%) [3]: 90% and 89% and 92%
Total Cell Count [3]: 492 and 305 and 342
Population Apoptotic (%) [4]: 42% and 40% and 53%
Population Fragmented Nuclei (%) [4]: 2% and 5%
Population Healthy Nuclei (%) [4]: 31% and 23%
Population Hoechst High Intensity Objects (%) [4]: 6% and 3%
Population Membrane Permeable-Phenotype (%) [4]: 7% and 4%
Population Mitochondria Different-Phenotype (%) [4]: 82% and 78% and 79%
Population Mitotic Cells (%) [4]: 57% and 59% and 46%
Population Normal (%) [4]: 93% and 96%
Population Pyknosed Nuclei (%) [4]: 66% and 62% and 70%
Population Tubulin-Different-Phenotype (%) [4]: 78% and 84%
Total Cell Count [4]: 272 and 248 and 191
Population Apoptotic (%) [5]: 42% and 41% and 52%
Population Fragmented Nuclei (%) [5]: 12% and 10% and 16%
Population Healthy Nuclei (%) [5]: 40% and 46% and 27%
Population Hoechst High Intensity Objects (%) [5]: 15% and 12%
Population Membrane Permeable-Phenotype (%) [5]: 3% and 1% and 5%
Population Mitochondria Different-Phenotype (%) [5]: 71% and 56% and 69%
Population Mitotic Cells (%) [5]: 57% and 58% and 47%
Population Normal (%) [5]: 84% and 87%
Population Pyknosed Nuclei (%) [5]: 46% and 43% and 55%
Population Tubulin-Different-Phenotype (%) [5]: 48% and 34% and 54%
Total Cell Count [5]: 634 and 591 and 363
Population Apoptotic (%) [6]: 11% and 13% and 5%
Population Fragmented Nuclei (%) [6]: 5% and 9% and 6%
Population Healthy Nuclei (%) [6]: 64% and 62% and 70%
Population Hoechst High Intensity Objects (%) [6]: 2%
Population Membrane Permeable-Phenotype (%) [6]: 7%
Population Mitochondria Different-Phenotype (%) [6]: 14% and 23% and 18%
Population Mitotic Cells (%) [6]: 88% and 86% and 94%
Population Normal (%) [6]: 97%
Population Pyknosed Nuclei (%) [6]: 30% and 27% and 22%
Population Tubulin-Different-Phenotype (%) [6]: 22% and 26% and 15%
Total Cell Count [6]: 245 and 241 and 330
Population Apoptotic (%) [7]: 50% and 60% and 64%
Population Fragmented Nuclei (%) [7]: 18% and 20%
Population Healthy Nuclei (%) [7]: 22% and 16% and 17%
Population Hoechst High Intensity Objects (%) [7]: 19% and 15% and 14%
Population Membrane Permeable-Phenotype (%) [7]: 0%
Population Mitochondria Different-Phenotype (%) [7]: 98% and 97% and 96%
Population Mitotic Cells (%) [7]: 49% and 39% and 35%
Population Normal (%) [7]: 80% and 84% and 85%
Population Pyknosed Nuclei (%) [7]: 58% and 63% and 61%
Population Tubulin-Different-Phenotype (%) [7]: 94% and 86% and 90%
Total Cell Count [7]: 489 and 314 and 331
Population Apoptotic (%) [8]: 61% and 57% and 59%
Population Fragmented Nuclei (%) [8]: 6% and 3%
Population Healthy Nuclei (%) [8]: 42% and 47% and 50%
Population Hoechst High Intensity Objects (%) [8]: 4% and 5%
Population Membrane Permeable-Phenotype (%) [8]: 3% and 1% and 2%
Population Mitochondria Different-Phenotype (%) [8]: 90% and 89% and 87%
Population Mitotic Cells (%) [8]: 38% and 42% and 40%
Population Normal (%) [8]: 95% and 94%
Population Pyknosed Nuclei (%) [8]: 50% and 49% and 46%
Population Tubulin-Different-Phenotype (%) [8]: 93%
Total Cell Count [8]: 222 and 291 and 281
Population Apoptotic (%) [9]: 50% and 32% and 31%
Population Fragmented Nuclei (%) [9]: 17% and 13% and 15%
Population Healthy Nuclei (%) [9]: 35% and 64% and 52%
Population Hoechst High Intensity Objects (%) [9]: 15% and 9% and 12%
Population Membrane Permeable-Phenotype (%) [9]: 0%
Population Mitochondria Different-Phenotype (%) [9]: 46% and 27% and 47%
Population Mitotic Cells (%) [9]: 50% and 67% and 68%
Population Normal (%) [9]: 84% and 90% and 87%
Population Pyknosed Nuclei (%) [9]: 46% and 21% and 32%
Population Tubulin-Different-Phenotype (%) [9]: 28% and 25% and 40%
Total Cell Count [9]: 384 and 851 and 794
Population Apoptotic (%) [10]: 20% and 10% and 15%
Population Fragmented Nuclei (%) [10]: 7% and 9% and 3%
Population Healthy Nuclei (%) [10]: 82% and 81%
Population Hoechst High Intensity Objects (%) [10]: 4%
Population Membrane Permeable-Phenotype (%) [10]: 3% and 1%
Population Mitochondria Different-Phenotype (%) [10]: 9% and 7% and 13%
Population Mitotic Cells (%) [10]: 79% and 89% and 84%
Population Normal (%) [10]: 95%
Population Pyknosed Nuclei (%) [10]: 10% and 9% and 15%
Population Tubulin-Different-Phenotype (%) [10]: 24% and 17% and 22%
Total Cell Count [10]: 386 and 610 and 321
Population Apoptotic (%) [11]: 68% and 72% and 52%
Population Fragmented Nuclei (%) [11]: 28% and 25%
Population Healthy Nuclei (%) [11]: 22% and 19% and 26%
Population Hoechst High Intensity Objects (%) [11]: 13% and 18% and 16%
Population Membrane Permeable-Phenotype (%) [11]: 0%
Population Mitochondria Different-Phenotype (%) [11]: 98% and 96% and 95%
Population Mitotic Cells (%) [11]: 31% and 27% and 47%
Population Normal (%) [11]: 86% and 81% and 84%
Population Pyknosed Nuclei (%) [11]: 48% and 55%
Population Tubulin-Different-Phenotype (%) [11]: 98% and 94% and 82%
Total Cell Count [11]: 329 and 319 and 500
Population Apoptotic (%) [12]: 66%
Population Fragmented Nuclei (%) [12]: 5% and 7% and 8%
Population Healthy Nuclei (%) [12]: 69% and 65% and 61%
Population Hoechst High Intensity Objects (%) [12]: 3% and 6%
Population Membrane Permeable-Phenotype (%) [12]: 2% and 1%
Population Mitochondria Different-Phenotype (%) [12]: 85% and 90% and 93%
Population Mitotic Cells (%) [12]: 33%
Population Normal (%) [12]: 96% and 93%
Population Pyknosed Nuclei (%) [12]: 25% and 26% and 30%
Population Tubulin-Different-Phenotype (%) [12]: 95%
Total Cell Count [12]: 373 and 318 and 253
